In ChEMBL document CHEMBL1140692, “Toward the development of chemoprevention agents. Part II: Chemo-enzymatic synthesis and anti-inflammatory activities of a new class of 5-amino-2-substitutedphenyl-1,3-dioxacycloalkanes” (Bioorg Med Chem, 2007):

Legend:
Mus musculus [1] = test: Antiinflammatory activity in Kunming mouse assessed as inhibition of xylene-induced ear edema at 5 mg/kg, po after […]rs; type: functional
Outline: (§1)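 Male Kunming mice receive the agent orally as a suspension in 0.5% CMC; the vehicle group gets CMC alone. After 30 min, 0.03 ml xylene is applied to both surfaces of the right ear, and the left ear serves as control. At 2 h, mice are killed and 7-mm ear punches are weighed. Edema is taken as right minus left punch weight, and inhibition is calculated versus vehicle. n = 11; ANOVA.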

Mus musculus [2] = test: Antiinflammatory activity in Kunming mouse assessed as inhibition of xylene-induced ear edema at 10 mg/kg, po after […]rs; type: functional; outline: as §1
Mus musculus [3] = test: Antiinflammatory activity in Kunming mouse assessed as inhibition of xylene-induced ear edema at 20 mg/kg, po after […]rs; type: functional; outline: as §1
Mus musculus [4] = test: Gastrointestinal toxicity in mouse assessed as tail bleeding time at 200 mg/kg, po after 30 mins; type: organism-based; design: dose 200 mg/kg, route oral; settings: in vivo, 0.5 h
Outline: (§2)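 Male mice (18–22 g) are dosed orally and compared with an NS group. At 30, 45, 60 and 90 min after dosing, each mouse is restrained in a tube holder and a 2-mm cut is made on the tail. Blood is wiped away every 30 s until flow stops, and the time to cessation is recorded.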

Mus musculus [5] = test: Gastrointestinal toxicity in mouse assessed as tail bleeding time at 200 mg/kg, po after 45 mins; type: organism-based; design: dose 200 mg/kg, route oral; settings: in vivo, 0.75 h; outline: as §2
Mus musculus [6] = test: Gastrointestinal toxicity in mouse assessed as tail bleeding time at 200 mg/kg, po after 60 mins; type: organism-based; design: dose 200 mg/kg, route oral; settings: in vivo, 1 h; outline: as §2
Mus musculus [7] = test: Gastrointestinal toxicity in mouse assessed as tail bleeding time at 200 mg/kg, po after 90 mins; type: organism-based; design: dose 200 mg/kg, route oral; settings: in vivo, 1.5 h; outline: as §2
[8] = Permeability from apical to basolateral side of human Caco-2 cell membrane; type: ADME, cell-based
[9] = Permeability from basolateral to apical side of human Caco-2 cell membrane; type: ADME, cell-based
Caco-2 = test: Ratio of permeability from apical to basolateral side over basolateral to apical side of human Caco-2 cell membrane; type: ADME, cell-based
[10] = Inhibition of bovine brain PKC; design: species or system Bos taurus
Mus musculus [11] = test: Antiinflammatory activity in Kunming mouse assessed as inhibition of xylene-induced ear edema at 30 mg/kg, po after […]rs; type: functional; outline: as §1

## C[C@@H]1O[C@@H](c2ccc([N+](=O)[O-])cc2)OC[C@H]1N
Mus musculus [1]
  inhibition in vivo at 5 mg/kg: 42.3%
Mus musculus [2]
  inhibition in vivo at 10 mg/kg: 58%
Mus musculus [3]
  inhibition in vivo at 20 mg/kg: 78.5%
Mus musculus [4]
  Time: 118.4 s
Mus musculus [5]
  Time: 119.2 s
Mus musculus [6]
  Time: 117.2 s
Mus musculus [7]
  Time: 118.9 s
[8]
  Papp A→B: 13 ×10⁻⁶ cm/s
[9]
  Papp B→A: 6.96 ×10⁻⁶ cm/s
Caco-2
  Ratio: 1.87
[10]
  IC50: 890 µM

## CC(=O)Oc1ccccc1C(=O)O [ASPIRIN]
Mus musculus [11]
  inhibition in vivo at 30 mg/kg: 40.7%
Mus musculus [3]
  inhibition in vivo at 20 mg/kg: 40.7%
